ChEMBL document CHEMBL1124517, “Nucleosides of azathioprine and thiamiprine as antiarthritics” (J Med Chem, 1989)

Key:
Rattus norvegicus [1] = organism: Rattus norvegicus; assay: Antiarthritic activity in rat determined by adjuvant arthritis assay in rat; assay type: functional
Outline: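 Female Lewis rats, starting weight 190 ± 10 g, adjuvant-induced arthritis. Compound milled into rodent diet, dosed as mg/kg/day in diet from the day of adjuvant injection for 14 days. Arthritic score and weight change assessed on day 16. ED50 is the dose giving a 50% reduction in arthritic score relative to untreated animals.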

Rattus norvegicus [2] = organism: Rattus norvegicus; assay: Compound was tested for dose at which there was no significant weight loss in rat at day 16; assay type: functional
Outline: (§1)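 Female Lewis rats (starting weight 190 ± 10 g) with adjuvant-induced arthritis. Compound was milled into rodent chow and given in the diet (mg/kg/day) from the day of adjuvant injection for 14 days. Weight change and deaths were scored on day 16. The highest nontoxic dose was the highest dose without significant weight loss. LD50 was the dietary dose killing 50% by day 16. Some values are approximate, from two dose levels.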

Rattus norvegicus [3] = organism: Rattus norvegicus; assay: Compound was tested for lethal dose at day 16 against rat; assay type: ADME, organism-based; conditions: in vivo; outline: as §1

With `Nc1nc2nc[nH]c2c(=S)[nH]1` [THIOGUANINE] the ED50 (Rattus norvegicus [1]) was 10 mg kg-1 (day in diet)-1, the Highest nontoxic dose (Rattus norvegicus [2]) was 10 mg kg-1 (day in diet)-1 and the LD50 (Rattus norvegicus [3]) was 20 mg kg-1 (day in diet)-1.
In the case of `Cn1cnc([N+](=O)[O-])c1Sc1nc(N)nc2[nH]cnc12` [THIAMIPRINE], the ED50 (Rattus norvegicus [1]) was 19 mg kg-1 (day in diet)-1, the Highest nontoxic dose (Rattus norvegicus [2]) was 30 mg kg-1 (day in diet)-1 and the LD50 (Rattus norvegicus [3]) was 60 mg kg-1 (day in diet)-1.
`Cn1cnc([N+](=O)[O-])c1Sc1nc(N)nc2c1ncn2[C@@H]1O[C@H](CO)[C@@H](O)[C@H]1O` was tested, and the ED50 (Rattus norvegicus [1]) was 36 mg kg-1 (day in diet)-1, the Highest nontoxic dose (Rattus norvegicus [2]) was 50 mg kg-1 (day in diet)-1 and the LD50 (Rattus norvegicus [3]) was 50 mg kg-1 (day in diet)-1.
In the case of `Cn1cnc([N+](=O)[O-])c1Sc1ncnc2c1ncn2[C@H]1C[C@H](O)[C@@H](CO)O1`, the ED50 (Rattus norvegicus [1]) was 64 mg kg-1 (day in diet)-1, the Highest nontoxic dose (Rattus norvegicus [2]) was 100 mg kg-1 (day in diet)-1 and the LD50 (Rattus norvegicus [3]) was > 270 mg kg-1 (day in diet)-1.
With `Cn1cnc([N+](=O)[O-])c1Sc1nc(N)nc2c1ncn2[C@H]1C[C@H](O)[C@@H](CO)O1` the ED50 (Rattus norvegicus [1]) was 38 mg kg-1 (day in diet)-1, the Highest nontoxic dose (Rattus norvegicus [2]) was 50 mg kg-1 (day in diet)-1 and the LD50 (Rattus norvegicus [3]) was 100 mg kg-1 (day in diet)-1.
For `Cn1cnc([N+](=O)[O-])c1Sc1ncnc2c1ncn2[C@@H]1O[C@H](CO)[C@@H](O)[C@H]1O`, the ED50 (Rattus norvegicus [1]) was 68 mg kg-1 (day in diet)-1, the Highest nontoxic dose (Rattus norvegicus [2]) was 180 mg kg-1 (day in diet)-1 and the LD50 (Rattus norvegicus [3]) was 200 mg kg-1 (day in diet)-1.
For `Sc1ncnc2nc[nH]c12` [MERCAPTOPURINE ANHYDROUS], the ED50 (Rattus norvegicus [1]) was 20 mg kg-1 (day in diet)-1, the Highest nontoxic dose (Rattus norvegicus [2]) was 20 mg kg-1 (day in diet)-1 and the LD50 (Rattus norvegicus [3]) was 25 mg kg-1 (day in diet)-1.
For `Cn1cnc([N+](=O)[O-])c1Sc1ncnc2nc[nH]c12` [AZATHIOPRINE], the ED50 (Rattus norvegicus [1]) was 21 mg kg-1 (day in diet)-1, the Highest nontoxic dose (Rattus norvegicus [2]) was 48 mg kg-1 (day in diet)-1 and the LD50 (Rattus norvegicus [3]) was 150 mg kg-1 (day in diet)-1.
